In the library only some 3% were active in any assay of this set; here they are far more common.
MEKK2 WT-MEK5: modulators of MEK5 binding to wildtype MEKK2, primary screen, biochemical, multiplex bead flow cytometry, Alexa488-MEK5; Mitogen-activated protein kinase kinase kinase 2 (Homo sapiens), Q9Y2U5; Alexa488-MEK5 binding to MEKK2 WT; actives lie on both sides; binding response (% of control), % at 10 µM; hit rate 1.1% among 290,000; in the data active = binding response below about 67% or above about 130%
UBC13 inh: UBC13 polyubiquitin chain formation inhibitors, primary screen, biochemical, TR-FRET, uHTS. Ubiquitin-conjugating enzyme E2 N (Homo sapiens), P61088. inhibition, % at 20 µM. hit rate 0.47% among 330,000. AID 485273, 2010; in the data active = inhibition above about 45%, passing the limit was not always enough
Target sequence (P61088 whole entry, looked up): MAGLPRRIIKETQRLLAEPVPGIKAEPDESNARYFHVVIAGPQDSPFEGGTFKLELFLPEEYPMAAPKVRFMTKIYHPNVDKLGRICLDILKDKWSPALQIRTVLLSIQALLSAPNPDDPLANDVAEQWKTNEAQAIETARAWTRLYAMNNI
MEKK2mut PB1 HTS: MEK5 binding signal on mutant MEKK2 PB1, primary screen, biochemical, multiplex bead flow cytometry, Alexa488-MEK5 | Alexa488-MEK5 binding to MEKK2 mutant | percent response, % at 10 µM | hit rate 0.35% among 290,000 | AID 1530, 2009; in the data active = percent response above about 24%, passing the limit was not always enough
MEKK3 PB1 HTS: modulators of MEKK3-MEK5 PB1 binding, primary screen, biochemical, wildtype MEKK3, multiplex bead flow cytometry, Alexa488-MEK5; bead-based flow cytometry, Alexa488-MEK5 binding to MEKK3; actives lie on both sides; 0 = blocked by unlabeled MEK5, 100 = vehicle; binding response (% of control), % at 10 µM; hit rate 1.4% among 290,000; AID 1529, 2009;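 active = binding response more than 3 SD above or below the average of its plate-row segment, actives on both sides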;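 also: Alexa488 bead fluorescence after subtracting the streptavidin-only scavenger bead signal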
Apaf-1 inh: inhibitors of human Apaf-1 apoptosome, primary screen, biochemical, DEVD-Rh110 fluorescence, uHTS; reconstituted apoptosome caspase-3 activity; Apoptotic protease-activating factor 1 (Homo sapiens), O14727; inhibition, % at 20 µM; hit rate 0.71% among 330,000; active = inhibition of at least 40% at 20 µM;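 also: plate controls were DMSO wells for no effect and DEVD-CHO caspase inhibitor wells for full effect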
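System – cell-free apoptosome with Apaf-1, procaspase-3 and caspase-9 · Buffer or medium – pH 7.5 Hepes buffer with CHAPS, BSA, DTT · Also added – cytochrome c with DEVD-Rh110 · Times – 30 min compound preincubation, 50 min activation, room temperature · Technique – Rh110 fluorescence intensity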
UCH37 DUB inh: inhibitors of human UCH37 deubiquitinase, primary screen, biochemical, Ub-AMC cleavage, fluorescence | Ubiquitin carboxyl-terminal hydrolase isozyme L5 (Homo sapiens), Q9Y5K5 | purified proteasome/UCH37 | inhibition, % (test concentration not listed) | hit rate 0.33% among 330,000;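 active = mean inhibition over replicate wells above about 20%, limit read from the data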;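 also: 0% = compound-free wells with enzyme and 100% = wells lacking proteasome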
Target sequence (Q9Y5K5 whole entry, looked up): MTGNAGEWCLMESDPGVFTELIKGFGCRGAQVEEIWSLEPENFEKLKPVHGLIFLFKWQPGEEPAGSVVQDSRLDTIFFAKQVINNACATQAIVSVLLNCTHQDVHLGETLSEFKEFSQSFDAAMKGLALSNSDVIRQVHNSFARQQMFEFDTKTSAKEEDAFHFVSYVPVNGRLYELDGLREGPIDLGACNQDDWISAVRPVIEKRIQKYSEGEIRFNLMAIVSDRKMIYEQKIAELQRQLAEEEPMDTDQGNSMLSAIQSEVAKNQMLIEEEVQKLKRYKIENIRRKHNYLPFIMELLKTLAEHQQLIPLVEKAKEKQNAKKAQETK
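System: Proteasome-associated human UCH37 deubiquitinase; Input: 0.15 nM proteasome in added enzyme buffer; Also added: Ub-AMC substrate from 1 µM stock; Incubation: 30 min compound-proteasome preincubation then 25 min substrate reaction, room temperature; Detection: fluorescence, ex 355 nm, em 460 nm; Read-out: % inhibition of Ub-AMC cleavage fluorescence; Benchmarks: no-proteasome and no-compound wells.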
MEKK2wt confirm: modulators of MEK5 binding to wildtype MEKK2, confirmation, biochemical, single concentration, multiplex bead flow cytometry; shares compounds with MEKK3 PB1 HTS; hit rate 2.4% among 5,900; Alexa488-MEK5 binding to MEKK2 WT; actives lie on both sides; binding response (% of control), % at 10 µM; AID 1892, 2009; in the data active = binding response below about 16% or above about 210%; inactive = in between
MEKK2mut confirm: mutant MEKK2 PB1-MEK5 binding signal retest – biochemical, single concentration, multiplex bead flow cytometry, confirmation; shares compounds with MEKK3 PB1 HTS; Alexa488-MEK5 binding to MEKK2 mutant; percent response, % at 10 µM; hit rate 2% among 5,900; in the data active = percent response mostly above about 71%, no sharp cut-off; inactive = mostly below about 38%;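 also: higher means compound restores mutant binding toward wildtype level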
MEKK3 confirm: MEKK3 wild-type PB1 binding to MEK5, inhibitors, confirmation, biochemical, bead multiplex flow cytometry, single concentration, wildtype. Alexa488-MEK5 binding to MEKK3; hits give low values. shares compounds with MEKK3 PB1 HTS. binding response (% of control), % at 10 µM. hit rate 1.8% among 5,900;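 active = binding response below 72% of control, or above a set upper limit, though filed actives all read lower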;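 also: 100% = DMSO only wells and 0% = binding blocked by excess unlabeled MEK5; lower values mean stronger disruption of MEK5 binding to MEKK3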
* = called active by the depositor; ? = inconclusive; . = not tested or not shown; [ ] = another dose, or the depositor's remark.

SMILES	MEKK2 WT-MEK5	UBC13 inh	MEKK2mut PB1 HTS	MEKK3 PB1 HTS	Apaf-1 inh	UCH37 DUB inh	MEKK2wt confirm	MEKK2mut confirm	MEKK3 confirm
O=S(=O)(c1ccccc1)c1cnn(-c2ccccc2)c1-c1ccc(Cl)cc1	96	5	-5	103	13	2	.	.	.
CC(=O)N1CCN(c2ccccc2NC(=O)COc2ccc(Br)cc2)CC1	100	5	3	99	-10	6	.	.	.
C#CCOCCOCCOCCNc1nc(N2CCN(C(=O)[C@H]([C@@H](C)CC)n3cc([C@@H](N)CO)nn3)CC2)nc(N2CCN(C(=O)[C@H]([C@@H](C)CC)n3cc([C@@H](N)Cc4ccc(O)cc4)nn3)CC2)n1	134*	8	22	103	2	-1	112	8	100
COC(=O)Cc1cc(=O)[nH]c(N=C(N)Nc2ccccc2)n1	.	.	.	.	.	6	.	.	.
Cc1ccc(NC(=O)N(Cc2cccs2)Cc2cc3cc4c(cc3[nH]c2=O)OCO4)cc1	104	-14	0	130*	19	-14	91	-8	96
Cc1ccccc1N1C(=O)c2cccc3cccc(c23)C1=O	107	1	26*	106	2	0	104	2	106
COc1ccc(C(CNC(=O)c2ccc(C)c(S(=O)(=O)Nc3ccccc3OC)c2)N2CCCC2)cc1 (centres undefined)	154*	44	29*	112	29	0	162	44	114
O=C1COc2ccc(C(=O)COC(=O)c3ccccn3)cc2N1	.	-2	.	.	7	0	.	.	.
COc1ccc(C(CNC(=O)c2oc3ccc(Br)cc3c2C)N2CCCCC2)cc1 (centres undefined)	153*	15	-4	109	17	3	156	39	112
O=C(Cc1ccc(F)cc1)NCc1cccnc1	92	9	-3	96	-6	3	.	.	.
COc1ccc(C(=O)C[n+]2ccccc2C=NO)cc1	.	.	.	.	.	4	.	.	.
Cc1ccc(CNC(=O)Cn2c(=O)c3sccc3n(Cc3ccc([N+](=O)[O-])cc3)c2=O)cc1	107	-2	0	163*	-15	.	104	1	100
O=C(/C=C/c1cccnc1)c1cccc(O)c1	104	8	4	106	-9	8	.	.	.
O=C(Nc1cccc(S(=O)(=O)N2CCCCCC2)c1)c1ccc2c(c1)OCO2	105	-9	-1	140*	6	2	101	-3	106
O=C(c1cccc([N+](=O)[O-])c1)N1CCN(c2ncccn2)CC1	98	-1	32*	106	2	4	101	-4	100
Cc1cccc(NC(=O)CSCC(=O)Nc2ccccc2C(=O)NC2CC2)c1	.	2	.	.	0	2	.	.	.
Cc1ccc(C(=O)CC(C(=O)O)n2cncn2)cc1 (centres undefined)	102	3	-3	101	-13	2	.	.	.
COc1ccc(C2/C=C\CN(C(=O)CC(C)C)CC(=O)N2Cc2ccc(F)cc2)cc1 (centres undefined)	?	-15	-4	94	15	0	.	.	.
COc1ccc(CNCc2ccncc2)cc1OC	116	-5	14	110	0	5	.	.	.
Cc1ccncc1CNC(=O)c1ccccc1	.	.	.	.	.	4	.	.	.
